Tests used:
Thoracic aorta [1] = experiment: Vasodilatory activity in Wistar rat endothelium-intact thoracic aorta assessed as inhibition of norepinephrine-induced contraction at 100 uM after 20 mins by organ-bath technique; type: functional
Summary of the method: (§1)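 Rat aortic rings in Krebs-Henseleit solution, equilibrated 2 h at 1.5 g basal tension with bath changes every 20 min. Endothelium taken as intact when acetylcholine (1 × 10^-5 mmol) relaxed norepinephrine-precontracted rings by more than 80%. Rings were precontracted with norepinephrine bitartrate (1 × 10^-6 mM) before compound addition. Response is expressed as percent of maximal control norepinephrine contraction. Mean ± SEM, paired t-test.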

Thoracic aorta [2] = experiment: Vasodilatory activity in Wistar rat endothelium-intact thoracic aorta assessed as inhibition of norepinephrine-induced contraction after 20 mins by organ-bath technique; type: functional, tissue-based; summary of the method: as §1

| IC50 (Thoracic aorta [2]) [µM] | Compound | inhibition at 100 µM (Thoracic aorta [1]) [%] | inhibition (Thoracic aorta [2]) |
| --- | --- | --- | --- |
|  | Cc1c(C(c2ccc(Cl)cc2)c2oc3c(c2C)C(=O)C(=O)c2c-3ccc3c2CCCC3(C)C)oc2c1C(=O)C(=O)c1c-2ccc2c1CCCC2(C)C | 1 |  |
| 130 | COc1cc(C(c2oc3c(c2C)C(=O)C(=O)c2c-3ccc3c2CCCC3(C)C)c2oc3c(c2C)C(=O)C(=O)c2c-3ccc3c2CCCC3(C)C)ccc1O | 42.8 | Dose-dependent effect |
|  | Cc1c(C(c2ccc(O)c(O)c2)c2oc3c(c2C)C(=O)C(=O)c2c-3ccc3c2CCCC3(C)C)oc2c1C(=O)C(=O)c1c-2ccc2c1CCCC2(C)C | -0.86 |  |
|  | Cc1c(C(c2ccccc2Cl)c2oc3c(c2C)C(=O)C(=O)c2c-3ccc3c2CCCC3(C)C)oc2c1C(=O)C(=O)c1c-2ccc2c1CCCC2(C)C | -29.2 |  |
|  | Cc1c(C(c2ccccc2)c2oc3c(c2C)C(=O)C(=O)c2c-3ccc3c2CCCC3(C)C)oc2c1C(=O)C(=O)c1c-2ccc2c1CCCC2(C)C | 2.95 |  |
|  | Cc1coc2c1C(=O)C(=O)c1c-2ccc2c1CCCC2(C)C [TANSHINONE IIA] | 2.92 |  |
| 480 | CC(CO)C1=C(O)C(=O)c2c(ccc3c2CCCC3(C)C)C1=O (stereo not given) | 59.2 | Dose-dependent effect |
| 260 | Cc1c(C(c2cccc(Cl)c2)c2oc3c(c2C)C(=O)C(=O)c2c-3ccc3c2CCCC3(C)C)oc2c1C(=O)C(=O)c1c-2ccc2c1CCCC2(C)C | 56 | Dose-dependent effect |
|  | Cc1c(C(c2ccc([N+](=O)[O-])cc2)c2oc3c(c2C)C(=O)C(=O)c2c-3ccc3c2CCCC3(C)C)oc2c1C(=O)C(=O)c1c-2ccc2c1CCCC2(C)C | 11.4 |  |
|  | COc1ccc(C(c2oc3c(c2C)C(=O)C(=O)c2c-3ccc3c2CCCC3(C)C)c2oc3c(c2C)C(=O)C(=O)c2c-3ccc3c2CCCC3(C)C)cc1 | 11 |  |
|  | Cc1c(C(c2ccc([S+](C)[O-])cc2)c2oc3c(c2C)C(=O)C(=O)c2c-3ccc3c2CCCC3(C)C)oc2c1C(=O)C(=O)c1c-2ccc2c1CCCC2(C)C (stereo not given) | 10.3 |  |
|  | Cc1c(C(c2ccc(O)cc2)c2oc3c(c2C)C(=O)C(=O)c2c-3ccc3c2CCCC3(C)C)oc2c1C(=O)C(=O)c1c-2ccc2c1CCCC2(C)C | 15.2 |  |
|  | Cc1c(Br)oc2c1C(=O)C(=O)c1c-2ccc2c1CCCC2(C)C | 4.24 |  |
|  | Cc1c(C(c2cccc([N+](=O)[O-])c2)c2oc3c(c2C)C(=O)C(=O)c2c-3ccc3c2CCCC3(C)C)oc2c1C(=O)C(=O)c1c-2ccc2c1CCCC2(C)C | 18.8 |  |

From ChEMBL document CHEMBL1208775, “Synthesis and vasodilative activity of tanshinone IIA derivatives” (Bioorg Med Chem Lett, 2010)
